# STAT1 act = STAT1 signaling activation; hit rate 2.6% among 200,000; activation (% of control), % at 5.5 µM; NIH 3T3 STAT1-luciferase reporter, IFN-gamma, luminescence; 100% = IFN-gamma alone, no compound;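 active means activation above the screen-wide mean activation plus 3 SD, cut at about 130% in these data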;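 further: raw ratio to IFN-gamma control signal so 100% means no change and 0% no light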
# FLuc inhib CS = counter-screen for luciferase assay inhibitors: firefly luciferase inhibition | P08659 | ATPLite firefly luciferase biochemical luminescence, 10 min | inhibition, % at 10 µM | hit rate 1.5% among 200,000;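 active means inhibition above about 50% when tested at 10 µM, limit read from the data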
# Target sequence (P08659 whole entry, looked up): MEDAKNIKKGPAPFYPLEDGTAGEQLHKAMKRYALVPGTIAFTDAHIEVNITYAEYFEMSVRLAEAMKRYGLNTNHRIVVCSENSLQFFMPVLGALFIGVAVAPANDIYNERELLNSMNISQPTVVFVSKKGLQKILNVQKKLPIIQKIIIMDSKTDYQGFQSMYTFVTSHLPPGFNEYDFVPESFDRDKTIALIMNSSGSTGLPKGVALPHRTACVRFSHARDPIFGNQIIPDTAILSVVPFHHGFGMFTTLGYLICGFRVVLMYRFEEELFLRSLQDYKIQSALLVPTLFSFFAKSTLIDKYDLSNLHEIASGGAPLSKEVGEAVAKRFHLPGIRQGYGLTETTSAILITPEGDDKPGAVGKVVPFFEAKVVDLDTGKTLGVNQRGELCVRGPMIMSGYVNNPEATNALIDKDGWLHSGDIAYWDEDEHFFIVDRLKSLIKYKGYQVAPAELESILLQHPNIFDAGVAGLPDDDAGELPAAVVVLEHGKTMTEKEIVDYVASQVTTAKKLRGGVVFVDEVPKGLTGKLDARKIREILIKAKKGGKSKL
# FLuc stim CS = firefly luciferase counter-screen for stimulation assays | P08659 | ATPlite luciferase biochemical, luminescence, 10 min; 0 = ATP-free wells, 1 = DMSO control | activation factor at 10 µM | 200,000 tested, under 10 active | AID 1027;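 active means luciferase activation factor, scaled between plate controls, of at least 2 with compound at 10 µM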
#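 Assay system: Luciferase/luciferin reagent mix; Medium: PBS as buffer for the ATP substrate; Dosing: test compounds dosed from 2 mM stocks in 100% DMSO; Times: 10 min, room temperature; Signal: luminescence from luciferase reaction; Read-out: luciferase activation; Controls: No-ATP low control, compound-free enzyme-plus-ATP high control.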
# NF-kB neuron act = compounds increasing NF-kB expression in human neuronal cells; fold change at 12.5 µM; NF-kB reporter expression; active compounds read high; hit rate 1.6% among 190,000; AID 1239; in the data active means fold change above about 3.3
# APP transl inh = APP translation inhibition; SH-SY5Y APP 5'UTR-luciferase reporter, luminescence; inhibition, % at 2 µM; hit rate 0.82% among 190,000; AID 1285;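 active means inhibition above a set limit, derived from the sample mean plus 3 SD, cut at about 45% in these data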
# APP 5'UTR act = activates APP 5'UTR luciferase reporter | SH-SY5Y APP 5'UTR luciferase reporter, luminescence; zero percent = DMSO vehicle wells | activation, % at 2 µM | hit rate 1% among 190,000 | AID 1276;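 active means activation above a set limit, based on mean plus 3 SD of controls, cut at about 140% in these data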
# STAT1 act conf = STAT1 activation, confirmation assay | shares compounds with STAT1 act | hit rate 97% among 1,200 | activation (% of control), % at 5.7 µM | NIH 3T3 STAT1-luciferase reporter, IFN-gamma potentiation, luminescence; 100% = IFN-gamma EC80 alone, no compound;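 active means activation above a set limit carried over from the earlier primary STAT1 screen, cut at about 140% in these data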;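 further: simple ratio to median IFN-gamma plus DMSO wells so 0% means no light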
# NFkB act STAT1ct = activates NF-kappaB, counter-screen to STAT1 activators | shares compounds with STAT1 act | HEK293T NF-kB luciferase reporter, TNF-alpha stimulated, luminescence; 100% = TNF-alpha with vehicle only | hit rate 43% among 1,200 | AID 1306 | activation (% of control), % at 5.7 µM;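 active means activation above the mean of solvent-only control wells plus 3 SD, set per campaign, cut at about 130% in these data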;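 further: TNF-alpha given at a submaximal dose yielding about 80% of full reporter signal; values are well signal over median control so 100% means no change and 0% no light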
# STAT3 act 2 = counter-screen for STAT1 activators: human STAT3 activation. shares compounds with STAT1 act. U3A cells STAT3-luciferase reporter, IL-6, luminescence; cells lack STAT1; 100 = IL-6 alone, no compound effect. activation (% of control), % at 5.7 µM. hit rate 46% among 1,200;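 active means activation above the solvent-only control well mean plus 3 SD, set per plate batch, cut at about 110% in these data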;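 further: 0% = no luminescence and 100% = median IL-6 plus DMSO wells; higher means more STAT3 reporter activation so hits are non-selective activators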
# Starred values were filed as active, the others as inactive; nt = no result given. Shown are actives, neighbours in structure and some others; about 4.8% of the full set was active somewhere.
SMILES,STAT1 act,FLuc inhib CS,FLuc stim CS,NF-kB neuron act,APP transl inh,APP 5'UTR act,STAT1 act conf,NFkB act STAT1ct,STAT3 act 2
C/C(=N\Nc1nc(N2CCOCC2)nc(N2CCOCC2)n1)c1cccs1,101.0,-1.9,1,0.72,2.6,-2.6,nt,nt,nt
N#Cc1cccc(NCC(=O)Nc2ccc3c(c2)OCCO3)c1,167.3*,65.2*,0.3,6.85*,-190.3,190.2*,180.3*,124.9,115.1*
COc1ccccc1N1C(=O)C2C(c3ccccc3F)NN(C(=O)c3ccc(C)cc3)C2C1=O (stereo not given),100.3,4.6,1,1.28,-2.4,2.4,nt,nt,nt
CC(=O)NCCNS(=O)(=O)c1ccc(C)c([N+](=O)[O-])c1,101.1,-7.1,1.1,1.17,-15.4,15.4,nt,nt,nt
CC(=O)COc1ccc2c(C)c(-c3ccccc3)c(=O)oc2c1,155.7*,31.6,0.7,2.64,-39.7,39.7,155.8*,115.4,98.1
CC(C)N1CCNCC1,99.7,-1.8,1,1.34,-4.9,4.9,nt,nt,nt
COC(=O)C1=C(C)N(C)C(=S)NC1c1ccc(OC)cc1OC (stereo not given),95.1,-6.4,1.1,1.13,-10.0,10.0,nt,nt,nt
O=C(Nc1ccc2c(c1)CCC2)c1cccc(F)c1,162.5*,41.2,0.6,6.8*,-169.7,169.7*,202.3*,131.4,102.0
Clc1ccccc1OCc1nc(-c2ccncc2)no1,161.9*,6.6,0.9,4.09*,-193.9,193.9*,184.2*,130.8,116.5*
COc1ccc(C(=O)CSc2nnc(-c3ccco3)n2C)cc1,96.6,-4.2,1,1.12,-16.8,16.8,nt,nt,nt
C=CCN(CC=C)C(=S)NC(=O)Cc1cccc2ccccc12,98.8,-1.7,1,1.17,11.2,-11.2,nt,nt,nt
Cc1ccn2cc(C34CC5CC(CC(C5)C3)C4)nc2c1,105.5,38.0,0.6,1.59,-15.4,15.3,nt,nt,nt
COc1ccc(CNS(=O)(=O)c2cccc(S(=O)(=O)N3CCOCC3)c2)cc1,94.7,-3.8,1,1.1,-15.1,15.1,nt,nt,nt
O=C(Nc1cccc([N+](=O)[O-])c1)Nc1ccc2c(c1)OCCO2,155.7*,35.6,0.6,3.57*,-127.4,127.4,195.5*,137.1*,136.3*
COc1ccccc1NC(CC(=O)c1ccccc1)C(=O)OCC(=O)c1ccc(Br)cc1 (stereo not given),156.2*,-2.7,1,0.84,-116.6,116.6,182.8*,115.8,99.3
CCN(CC)c1ccc2cc(C(=O)Nc3ccccn3)c(=O)oc2c1,154.2*,44.6,0.6,3.58*,-97.0,97.0,236.2*,93.3,92.5
CCOc1cccc2cc(-c3csc(NC(=O)CCC(=O)NCCCN4CCC(C)CC4)n3)c(=O)oc12,152.0*,8.4,0.9,5.51*,-175.9,176.0*,157.0*,126.2,123.6*
Clc1ccc(OCc2nc(-c3ccncc3)no2)c(Br)c1,152.3*,25.0,0.8,4.04*,-250.4,250.4*,233.3*,140.6*,122.9*
O=C(Nc1ccc2c(c1)CCC2)Nc1ccc2c(c1)OCO2,159.7*,13.8,0.9,2.17,-81.5,81.5,167.4*,121.1,110.9*
CCOc1cc(-c2nc(-c3ccccc3OC)no2)cc(OCC)c1OCC,96.8,-7.9,1.1,0.82,-29.7,29.7,nt,nt,nt
COC(=O)c1sc(NC(=O)c2cc3c(s2)CCCC3)nc1C,155.0*,29.1,0.7,5.7*,-89.3,89.3,201.5*,127.4,111.1*
N#Cc1ccc(NCC(=O)Nc2ccc3c(c2)OCCO3)cc1,120.9,10.2,0.9,1.11,1.0,-1.0,nt,nt,nt
C=CCn1c(Cc2cccs2)nnc1SCC(=O)Nc1cc(OC)cc(OC)c1,91.1,-4.7,1,0.8,6.0,-6.0,nt,nt,nt
C=CCNc1nc(-c2ccc([N+](=O)[O-])cc2)cs1,151.1*,29.3,0.7,3.96*,-72.2,72.2,194.3*,135.8*,87.6
CN(C)C=NC(=O)c1cc(C(=O)c2ccccc2Cl)c[nH]1,104.0,-3.0,1,1.11,-6.4,6.4,nt,nt,nt
SMILES,STAT1 act,FLuc inhib CS,FLuc stim CS,NF-kB neuron act,APP transl inh,APP 5'UTR act,STAT1 act conf,NFkB act STAT1ct,STAT3 act 2
CC(=O)/C(=N\Nc1ccccc1)Sc1cccc2cccnc12,97.6,-8.0,1.1,1.05,12.0,-12.0,nt,nt,nt
COc1ccc(-c2cc3ncc(-c4ccccc4)c(N)n3n2)cc1,156.4*,78.7*,0.2,2.66,-225.2,225.2*,197.5*,126.2,100.8
Cn1ccc(C(=O)Nc2ccc(Br)cc2Br)n1,168.0*,20.6,0.8,7.56*,-142.7,142.7*,199.6*,124.1,101.8
COc1ccc(NC(=O)CN2CCC(Cc3ccccc3)CC2)cc1S(=O)(=O)N1CCOCC1,83.9,-9.1,1.1,1.06,7.5,-7.5,nt,nt,nt
COc1cc(CNCCN(C)C)c(Br)cc1OC1CCCC1,96.8,-1.9,1,1.02,14.2,-14.2,nt,nt,nt
O=C(/C=C/c1cccc(OCc2ccccc2)c1)c1cccnc1,102.2,-2.2,1,1.27,87.2*,-87.2,nt,nt,nt
COc1ccc(NC(=O)c2ccc(OC(F)F)cc2)cc1Cl,166.1*,51.6*,0.5,4.37*,-103.7,103.7,180.8*,129.3,103.4
CCOC(=O)c1ccc(OS(=O)(=O)c2ccccc2)c(OC)c1,174.2*,3.0,1,3.8*,-113.6,113.5,184.8*,141.2*,122.6*
O=c1c2c(nc3cc(-c4ccc(Br)cc4)[nH]n13)CCCC2,204.6*,57.8*,0.4,3.27,-173.8,173.8*,281.5*,150.8*,105.7
CCOC(=O)c1[nH]c(C)c(C(=O)Nc2ccc(F)cc2)c1C,100.3,-6.4,1.1,1.07,-18.0,18.0,nt,nt,nt
Cc1c(Cl)cccc1NC(=O)c1ccc(OCC(=O)NCc2ccccc2)cc1,98.3,-7.4,1.1,0.95,-0.6,0.6,nt,nt,nt
CC(=O)C1=C(O)CC(c2ccccc2)CC1=NCCc1c(C)[nH]c2ccc(C)cc12 (stereo not given),93.2,3.5,1,1.15,-9.8,9.8,nt,nt,nt
Cc1nc2ccc(NC(=O)c3ccco3)cc2s1,125.7,28.8,0.7,1.11,-68.8,68.8,nt,nt,nt
Cc1ccc(-c2cnc(-c3ccncc3)o2)cc1,153.1*,48.3,0.5,2.4,-67.4,67.4,154.3*,120.4,93.9
O=C(Oc1cccc2c(O)cccc12)c1ccccc1,106.5,-7.3,1.1,2.1,-11.0,11.0,nt,nt,nt

# Bioassay records deposited in PubChem by several laboratories.
